Screens (PubChem)
CDK5 p35 inh: blocks human CDK5/p35 kinase activity; actives 0.01% (n = 330,000); Recombinant CDK5/p35, ADP-Glo luminescence, 60 min; Q00535+Q15078; inhibition, % at 10 µM;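 active = highest replicate inhibition of at least 50% and at least 75% of replicates reaching 50%; inconclusive = only one of the two criteria met; inactive = both criteria failed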;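 note: plate controls were DMSO neutral control for no effect and GW8510 at 10 µM for full effect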
SR-BI HDL uptake: inhibitors of mouse SR-BI mediated HDL lipid uptake; inhibition, % at 12.5 µM; actives 0.96% (n = 320,000); AID 488896; ldlA[mSR-BI] CHO cells, DiI-HDL uptake fluorescence, 3 h;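 active = mean replicate inhibition of at least 70% and a set share of replicates each scoring 70 or more; inconclusive = meets just one of the two criteria; inactive = fails both criteria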;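 note: 0% = median of neutral control wells and 100% = median of positive control wells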
Target sequence (Q61009 whole entry, looked up): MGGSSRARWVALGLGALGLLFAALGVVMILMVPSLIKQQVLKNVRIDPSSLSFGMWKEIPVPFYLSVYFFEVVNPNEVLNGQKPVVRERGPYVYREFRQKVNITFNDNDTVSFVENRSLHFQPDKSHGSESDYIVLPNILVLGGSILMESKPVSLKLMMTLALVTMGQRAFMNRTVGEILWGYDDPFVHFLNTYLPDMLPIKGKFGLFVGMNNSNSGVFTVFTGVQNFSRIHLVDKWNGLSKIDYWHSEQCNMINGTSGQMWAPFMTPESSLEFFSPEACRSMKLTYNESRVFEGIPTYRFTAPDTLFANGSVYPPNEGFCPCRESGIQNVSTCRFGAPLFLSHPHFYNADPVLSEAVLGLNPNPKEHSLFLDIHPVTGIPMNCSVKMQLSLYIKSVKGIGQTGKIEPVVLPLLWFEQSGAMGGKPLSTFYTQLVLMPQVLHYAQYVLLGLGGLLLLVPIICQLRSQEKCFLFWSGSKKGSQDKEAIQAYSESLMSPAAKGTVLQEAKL
dFosB activator: activators of mouse delta FosB homodimer; P13346; actives 0.99% (n = 340,000); AID 493131; purified delta FosB, TAMRA-CDK5 oligo fluorescence polarization; percent of positive-control signal above neutral wells; activation, % at 25 µM;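 active = mean activation above about 17%, with every replicate also reaching it, limit read from the data, passing the limit was not always enough; inconclusive = only one of the two conditions met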
PKA-R1A act: activates the PKA-R1A holoenzyme complex; PKA-R1A dissociation, Cy5-IP20 fluorescence polarization; scaled: DMSO 0%, 113 µM cGMP 100%; activation, % at 11.4 µM; actives 0.083% (n = 340,000);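 active = percent activation above the mean of all tested compounds plus 3 SD, cut at about 19% in these data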;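 note: higher means more PKAc released from R1A so a rise in polarization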
SR-BI uptake up: activators of SR-BI mediated HDL lipid uptake | CHO ldlA[mSR-BI] cells, DiI-HDL uptake fluorescence, 3 h; 100 = double the neutral-control signal | actives 0.096% (n = 320,000) | activation, % at 12.5 µM;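 active = mean replicate activation of at least 60% and every replicate at or above 60%; inconclusive = mean or all-replicate condition met, but not both; inactive = mean below 60% and not all replicates reaching 60%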;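 note: 0% = median plate neutral-control signal and 100% = twice that signal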
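Material: SR-BI-overexpressing, LDLR-lacking CHO cells | Dosing: Single compound concentration, delivered by pin transfer | Probe or stimulus: Labelled HDL, 10 µg/mL | Signal: Bottom-read cell fluorescence after medium removal, ex 550/em 595 nm | Schedule: 3 h, 37 °C | Evaluation: HDL uptake via cellular fluorescence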
PKA-R2B act: activators of human PKA-R2B complex; actives 0.079% (n = 340,000); PKA-R2B holoenzyme dissociation, Cy5-IP20 fluorescence polarization; R2B truncated from residue 108, S112A mutant; 0% DMSO only, 100% 113 µM cGMP; activation, % at 11.4 µM; P22694+P31323;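 active = activation above a cutoff set at the mean over all compounds plus 3 SD, cut at about 18% in these data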;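 note: higher means more holoenzyme dissociation and a rise in polarization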
Numbers without * were called inactive. The list is not random: actives were taken first. Their share in the collection is about 2.1%.

How did O=C(Nc1ccn(Cc2c(F)c(F)cc(F)c2F)n1)c1ccc(COc2ccc(Cl)cc2Cl)o1 do in these assays?
CDK5 p35 inh: -1; SR-BI HDL uptake: 42; dFosB activator: 4; PKA-R1A act: -2; SR-BI uptake up: -42; PKA-R2B act: -4

How did COC(=O)c1cc(OC)c(OC)cc1NC(=O)c1cccc(OC)c1OC do in these assays?
CDK5 p35 inh: 0; SR-BI HDL uptake: 72*; dFosB activator: -7; PKA-R1A act: 2; SR-BI uptake up: -72; PKA-R2B act: -9

How did CCN(CC)CCCNc1nc2cc(OC)c(OC)cc2c2nc(-c3cccnc3)nn12 do in these assays?
CDK5 p35 inh: 1; SR-BI HDL uptake: -7; dFosB activator: 245*; PKA-R1A act: 8; SR-BI uptake up: 7; PKA-R2B act: 8

How did O=C(NS(=O)(=O)Oc1ccccc1F)OC[C@@H]1CCCN2CCCCC12 (stereo partly drawn) do in these assays?
CDK5 p35 inh: 10; SR-BI HDL uptake: -22; dFosB activator: -3; PKA-R1A act: 8; SR-BI uptake up: 22; PKA-R2B act: 4

What do the screens show for `Cc1c(C(=O)O)sc2nc(-c3cccs3)cc(C(F)(F)F)c12`?
CDK5 p35 inh: 0; dFosB activator: -18; PKA-R1A act: 0; PKA-R2B act: 9

Results for CCC(=O)OCOc1ccc(/C=C2/CCC(CN(C)C)C2=O)cc1 (stereo not drawn) ?
CDK5 p35 inh: 4; SR-BI HDL uptake: -3; dFosB activator: -14; PKA-R1A act: -13; SR-BI uptake up: 3; PKA-R2B act: 3

What do the screens show for `O=C(N/C(=C/c1ccc([N+](=O)[O-])cc1)C(=O)N1CCOCC1)c1ccco1`?
CDK5 p35 inh: 0; SR-BI HDL uptake: -30; dFosB activator: -6; PKA-R1A act: 8; SR-BI uptake up: 30; PKA-R2B act: 9

Results for CS(=O)(=O)C1=NSC2=NC(=O)/C(=C\c3ccc(OC(=O)c4ccco4)c(Br)c3)C(=N)N21 ?
CDK5 p35 inh: -1; SR-BI HDL uptake: 1; dFosB activator: -13; PKA-R1A act: -3; SR-BI uptake up: -1; PKA-R2B act: 0

What do the screens show for `CC(C)(C)c1ccc(C(=O)NCC(=O)NNC(=O)c2ccccc2O)cc1`?
CDK5 p35 inh: 2; SR-BI HDL uptake: 90*; dFosB activator: -6; PKA-R1A act: 4; SR-BI uptake up: -90; PKA-R2B act: -3

What do the screens show for `Cc1cccc(NC(=O)c2ccc(NC(=O)c3ccccc3Br)cc2)c1`?
CDK5 p35 inh: -1; SR-BI HDL uptake: 72*; dFosB activator: inconclusive; PKA-R1A act: -14; SR-BI uptake up: -72; PKA-R2B act: -3

How did COC(=O)[C@]1(CC(C)C)N[C@H](c2ccc(SC3CCCCC3)c(OC)c2)[C@@H]2C(=O)N(C)C(=O)[C@@H]21 do in these assays?
CDK5 p35 inh: 0; SR-BI HDL uptake: 75*; dFosB activator: -19; PKA-R1A act: -14; SR-BI uptake up: -75; PKA-R2B act: -3

Results for Cc1ccc(C(=O)OCC(=O)N2c3ccccc3NC(=O)C2(C)C)cc1S(=O)(=O)N1CCCCC1 ?
CDK5 p35 inh: 2; SR-BI HDL uptake: 84*; dFosB activator: -2; PKA-R1A act: 10; SR-BI uptake up: -84; PKA-R2B act: 4

How did Cn1c(=O)c(=O)n(C)c2cc(S(=O)(=O)CCC(=O)Nc3c(F)c(F)c(F)c(F)c3F)ccc21 do in these assays?
CDK5 p35 inh: 0; SR-BI HDL uptake: -17; dFosB activator: -8; PKA-R1A act: -2; SR-BI uptake up: 17; PKA-R2B act: -10

How did CCC(CO)[n+]1c(C)cc(/C=C2\Sc3ccccc3N2Cc2ccccc2)cc1C (stereo not drawn) do in these assays?
CDK5 p35 inh: 2; SR-BI HDL uptake: 48; dFosB activator: 24*; PKA-R1A act: -8; SR-BI uptake up: -48; PKA-R2B act: -4

What do the screens show for `O=c1cc(N2CCOCC2)[nH]c(=O)n1Cc1ccc(F)cc1`?
CDK5 p35 inh: 1; SR-BI HDL uptake: -231; dFosB activator: 6; PKA-R1A act: -3; SR-BI uptake up: 231*; PKA-R2B act: 0

Results for COC(=O)c1ccc(CNC(=O)C23CC4CC(CC(C4)C2)C3)cc1 ?
CDK5 p35 inh: 1; dFosB activator: 6; PKA-R1A act: 0; PKA-R2B act: -8

What do the screens show for `COCCn1c(=NC(=O)/C=C/c2ccccc2)sc2cc(NC(C)=O)ccc21`?
CDK5 p35 inh: 0; SR-BI HDL uptake: 88*; dFosB activator: -9; PKA-R1A act: 7; SR-BI uptake up: -88; PKA-R2B act: -3

How did COc1ccc(-c2cc(C(=O)Nc3ccc(C)cc3)no2)cc1 do in these assays?
CDK5 p35 inh: 2; SR-BI HDL uptake: -21; dFosB activator: -1; PKA-R1A act: -3; SR-BI uptake up: 21; PKA-R2B act: -2

How did COC(=O)[C@@H](NC(=O)N1CCC(Cc2ccccc2)CC1)C(C)C do in these assays?
CDK5 p35 inh: -1; SR-BI HDL uptake: 4; dFosB activator: 3; PKA-R1A act: 0; SR-BI uptake up: -4; PKA-R2B act: -3

Results for O=C(CSc1nnnn1-c1ccccc1)Nc1nsc(-c2ccccc2)n1 ?
CDK5 p35 inh: 5; SR-BI HDL uptake: 10; dFosB activator: 2; PKA-R1A act: -14; SR-BI uptake up: -10; PKA-R2B act: 0

How did O=C(CCc1ccccc1)NC1(Cc2ccccc2)CCN(CCCc2ccccc2)C1=O (stereo not drawn) do in these assays?
CDK5 p35 inh: 0; SR-BI HDL uptake: 11; dFosB activator: 1; PKA-R1A act: 4; SR-BI uptake up: -11; PKA-R2B act: -16

How did Cc1ccc(-c2c(C(=O)N/N=C/c3c[nH]c4ccccc34)nnn2-c2nonc2N)cc1 do in these assays?
CDK5 p35 inh: 0; SR-BI HDL uptake: 85*; dFosB activator: 7; PKA-R1A act: -5; SR-BI uptake up: -85; PKA-R2B act: -1

Results for Cc1onc(-c2ccccc2)c1C(=O)NC(=S)NNC(=O)c1ccccc1O ?
CDK5 p35 inh: -1; SR-BI HDL uptake: 117*; dFosB activator: -2; PKA-R1A act: -4; SR-BI uptake up: -117; PKA-R2B act: -1

What do the screens show for `C=CC(=O)Nc1cccc(Oc2ccnc3[nH]ccc23)c1`?
CDK5 p35 inh: 0; SR-BI HDL uptake: 39; dFosB activator: 4; PKA-R1A act: -7; SR-BI uptake up: -39; PKA-R2B act: -12

What do the screens show for `O=C(CCCN1C(=O)/C(=C/c2cccc(Br)c2)SC1=S)Nc1cccnc1`?
CDK5 p35 inh: -1; SR-BI HDL uptake: 20; dFosB activator: 22*; SR-BI uptake up: -20

How did NC(CSC(c1ccccc1)(c1ccccc1)c1ccc2c(c1)OCO2)C(=O)O (stereo not drawn) do in these assays?
PKA-R1A act: -6; PKA-R2B act: -4
